Experimental data published in ChEMBL document CHEMBL4689842, “EUbOPEN Chemogenomics Library wave 1” (2021).
Values joined by “and” are separate entries in the source; they are usually repeats but may differ in a detail not shown here. Identical values can stand only once.

Test system: U2OS
Test: Multiplex assay against U2OS
Format: toxicity, cell-based
Conditions: human, 10 µM, compound concentration 10 uM
Method in brief: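 Values for tubulin, mitochondrial-mass and membrane-permeability phenotypes are per cents of cells with healthy nuclei. These cells were identified by CellPathfinder machine-learning gating of live cells that had been stained at seeding with Hoechst33342, BioTracker Green Microtubule Cytoskeleton Dye, MitoTracker Red and Annexin V Alexa Fluor 680 and imaged on a CQ1 microscope at 37°C and 5% CO2 after compound addition. The gating first set Hoechst high-intensity objects apart from normal cells, then split normal cells into healthy, pyknosed or fragmented nuclei, and pyknosed cells into mitotic or apoptotic.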

Cc1sc2c(c1C)C(c1ccc(Cl)cc1)=N[C@@H](CC(=O)OC(C)(C)C)c1nnc(C)n1-2
Population Apoptotic (%) (12 h, replicate 1): 41% and 34%
Population Fragmented Nuclei (%) (12 h, replicate 1): 12%
Population Healthy Nuclei (%) (12 h, replicate 1): 67% and 58%
Population Hoechst High Intensity Objects (%) (12 h, replicate 1): 5% and 6%
Population Membrane Permeable-Phenotype (%) (12 h, replicate 1): 21% and 12%
Population Mitochondria Different-Phenotype (%) (12 h, replicate 1): 17% and 22%
Population Mitotic Cells (%) (12 h, replicate 1): 58% and 65%
Population Normal (%) (12 h, replicate 1): 94% and 93%
Population Pyknosed Nuclei (%) (12 h, replicate 1): 19% and 20%
Population Tubulin-Different-Phenotype (%) (12 h, replicate 1): 17% and 24%
Total Cell Count (12 h, replicate 1): 1986
Population Apoptotic (%) (12 h, replicate 2): 28% and 14%
Population Fragmented Nuclei (%) (12 h, replicate 2): 29% and 21%
Population Healthy Nuclei (%) (12 h, replicate 2): 55% and 62%
Population Hoechst High Intensity Objects (%) (12 h, replicate 2): 13% and 12%
Population Membrane Permeable-Phenotype (%) (12 h, replicate 2): 14%
Population Mitochondria Different-Phenotype (%) (12 h, replicate 2): 28% and 33%
Population Mitotic Cells (%) (12 h, replicate 2): 71% and 85%
Population Normal (%) (12 h, replicate 2): 86% and 87%
Population Pyknosed Nuclei (%) (12 h, replicate 2): 15% and 16%
Population Tubulin-Different-Phenotype (%) (12 h, replicate 2): 36% and 27%
Population Apoptotic (%) (24 h, replicate 1): 88%
Population Fragmented Nuclei (%) (24 h, replicate 1): 16% and 20%
Population Healthy Nuclei (%) (24 h, replicate 1): 58%
Population Hoechst High Intensity Objects (%) (24 h, replicate 1): 5% and 6%
Population Membrane Permeable-Phenotype (%) (24 h, replicate 1): 27% and 23%
Population Mitochondria Different-Phenotype (%) (24 h, replicate 1): 19% and 29%
Population Mitotic Cells (%) (24 h, replicate 1): 12%
Population Normal (%) (24 h, replicate 1): 94% and 93%
Population Pyknosed Nuclei (%) (24 h, replicate 1): 24% and 20%
Population Tubulin-Different-Phenotype (%) (24 h, replicate 1): 30% and 40%
Population Apoptotic (%) (24 h, replicate 2): 76% and 64%
Population Fragmented Nuclei (%) (24 h, replicate 2): 30% and 25%
Population Healthy Nuclei (%) (24 h, replicate 2): 53% and 52%
Population Hoechst High Intensity Objects (%) (24 h, replicate 2): 11% and 12%
Population Membrane Permeable-Phenotype (%) (24 h, replicate 2): 20% and 18%
Population Mitochondria Different-Phenotype (%) (24 h, replicate 2): 30% and 23%
Population Mitotic Cells (%) (24 h, replicate 2): 23% and 35%
Population Normal (%) (24 h, replicate 2): 88%
Population Pyknosed Nuclei (%) (24 h, replicate 2): 15% and 22%
Population Tubulin-Different-Phenotype (%) (24 h, replicate 2): 52% and 34%
